Several values for one entry are separate records, joined by “and”; a condition that tells them apart may be missing. Equal entries are not always repeated.
How the values were obtained:
Canis familiaris [1] = assay: Conduction time was determined by intraduodenal administration of two dosages of 10 mg/kg of compound in anesthetized dogs. Value was reported for experiment 1; format: functional, Canis lupus familiaris
In short: (§1)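 Anesthetized dogs given the compound intraduodenally, generally as two doses with the second a cumulative total (low/high). FRP and CT measured at 15, 30 and 45 min after dosing. HR and BP taken during nonpacing intervals. Values are percent change from control per animal. Activity criterion is FRP or CT prolonged ≥12%. Vehicle: 5% dextrose in water/tragacanth.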

Canis familiaris [2] = assay: Conduction time was determined by intraduodenal administration of two dosages of 1 mg/kg (low dose) of compound in anesthetized dogs. Value was reported for experiment 2; format: functional, Canis lupus familiaris; in short: as §1
Canis familiaris [3] = assay: Conduction time was determined by intraduodenal administration of two dosages of 1 mg/kg (low dose) of compound in anesthetized dogs. Value was reported for experiment 3; format: functional, Canis lupus familiaris; in short: as §1
Canis familiaris [4] = assay: Conduction time was determined by intraduodenal administration of two dosages of 10 mg/kg (high dose) of compound in anesthetized dogs. Value was reported for experiment 3; format: functional, Canis lupus familiaris; in short: as §1
Canis familiaris [5] = assay: Conduction time was determined by intraduodenal administration of two dosages of 3 mg/kg (high dose) of compound in anesthetized dogs. Value was reported for experiment 3; format: functional, Canis lupus familiaris; in short: as §1
Canis familiaris [6] = assay: Heart rate was determined by intraduodenal administration of two dosages of 3 mg/kg of (high dose) compound in anesthetized dogs. Value was reported for experiment 3; format: functional, Canis lupus familiaris; in short: as §1
Canis familiaris [7] = assay: Heart rate was determined by intraduodenal administration of two dosages of 3 mg/kg of (low dose) compound in anesthetized dogs. Value was reported for experiment 1; format: functional, Canis lupus familiaris
In short: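 Anesthetized dogs; compound given intraduodenally, generally as two doses, the second a cumulative (high) dose. LV functional refractory period and conduction time measured 15, 30 and 45 min after dosing; heart rate and blood pressure measured during nonpacing intervals. Values are % change from control, given per individual animal. Active if FRP or CT prolonged by ≥12%.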

Canis familiaris [8] = assay: Heart rate was determined by intraduodenal administration of two dosages of 1 mg/kg of (low dose) compound in anesthetized dogs. Value was reported for experiment 2; format: functional, Canis lupus familiaris; in short: as §1
Canis familiaris [9] = assay: Left ventricular refractory period was determined by intraduodenal administration of two dosages of 1 mg/kg of (low dose) compound in anesthetized dogs. Value was reported for experiment 2; format: functional, Canis lupus familiaris, Cardiac ventricle
In short: (§2)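 Anesthetized dogs, usually given two intraduodenal doses, with the second dose cumulative (low/high). Left ventricular FRP and CT were determined at 15, 30 and 45 min after dosing. HR and BP were measured during nonpacing intervals. Values are % change from control at low/high dose, for individual animals. The vehicle-stability set used 5% dextrose in water/tragacanth (n = 8).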

Canis familiaris [10] = assay: Left ventricular refractory period was determined by intraduodenal administration of two dosages of 3 mg/kg of (high dose) compound in anesthetized dogs. Value was reported for experiment 2; format: functional, Canis lupus familiaris, Cardiac ventricle; in short: as §2
Canis familiaris [11] = assay: Left ventricular refractory period was determined by intraduodenal administration of two dosages of 3 mg/kg of (high dose) compound in anesthetized dogs. Value was reported for experiment 3; format: functional, Canis lupus familiaris, Cardiac ventricle; in short: as §2
Canis familiaris [12] = assay: Left ventricular refractory period was determined by intraduodenal administration of two dosages of 3 mg/kg of (low dose) compound in anesthetized dogs. Value was reported for experiment 1; format: functional, Canis lupus familiaris, Cardiac ventricle
In short: (§3)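 Anesthetized dogs received two intraduodenal doses, the second cumulative (low dose/high dose). Left ventricular FRP and CT were measured 15, 30 and 45 min after dosing. Heart rate and mean blood pressure were taken during nonpacing intervals. Values are percent change from control. The vehicle was 5% dextrose in water/tragacanth. Activity was defined as ≥12% prolongation of FRP or CT.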

Canis familiaris [13] = assay: Mean arterial blood pressure was determined by intraduodenal administration of two dosages of 1 mg/kg of (low dose) compound in anesthetized dogs. Value was reported for experiment 2; format: functional, Canis lupus familiaris; in short: as §2
Canis familiaris [14] = assay: Mean arterial blood pressure was determined by intraduodenal administration of two dosages of 1 mg/kg of (low dose) compound in anesthetized dogs. Value was reported for experiment 3; format: functional, Canis lupus familiaris; in short: as §2
Canis familiaris [15] = assay: Mean arterial blood pressure was determined by intraduodenal administration of two dosages of 10 mg/kg of (high dose) compound in anesthetized dogs. Value was reported for experiment 1; format: functional, Canis lupus familiaris; in short: as §3
Canis familiaris [16] = assay: Mean arterial blood pressure was determined by intraduodenal administration of two dosages of 3 mg/kg of (low dose) compound in anesthetized dogs. Value was reported for experiment 1; format: functional, Canis lupus familiaris; in short: as §3
Canis familiaris [17] = species on record: Canis familiaris; assay: In vitro electrophysiological evaluation in canine cardiac ventricular muscle reported as % change for the functional refractory period (FRP) concentration range of 0.1-10 uM; design: species or system Canis lupus familiaris, Muscle tissue
In short: (§4)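 Canine right ventricular/papillary muscle strips in oxygenated Tyrode's, extracellular extra-stimulus conduction-interval method. FRP and CT are read from conduction-interval curves before and during rising concentrations. Compound is a 10 mM aqueous stock diluted into Tyrode's. Each strip is used once as its own control. Readouts are percent change from control at 10 μM, plus the maximum change with its concentration.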

Canis familiaris [18] = species on record: Canis familiaris; assay: In vitro electrophysiological evaluation in canine cardiac Purkinje fibres reported as percent change Vmax concentration range of 0.1-100 uM; Minimal (<IO%increase or a decrease in CT); format: functional; settings: Canis lupus familiaris; Purkinje fiber
In short: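 Canine cardiac Purkinje fibres, intracellular microelectrode recording, paced at a basic cycle length of 1 s. APD95 and Vmax read simultaneously. Compound: 10 mM stock in deionized water, diluted into Tyrode's solution, tested over the stated concentration range. Each fibre used once as its own control. Result is % change from control, given at 10 µM or as the maximum with its concentration. M = <10% decrease or an increase in Vmax.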

Canis familiaris [19] = species on record: Canis familiaris; assay: In vitro electrophysiological evaluation in canine cardiac ventricular muscle reported as % change for conduction time(CT) at 0.1-10 uM concentration range; Minimal (<IO%increase or a decrease in CT); format: functional, Canis lupus familiaris, Muscle tissue; in short: as §4
Canis familiaris [20] = species on record: Canis familiaris; assay: In vitro electrophysiological evaluation in canine cardiac ventricular muscle reported as maximum % change for functional refractory period (FRP) at 0.1-10 uM concentration range; design: species or system Canis lupus familiaris, Muscle tissue
Canis familiaris [21] = species on record: Canis familiaris; assay: In vitro electrophysiological evaluation in canine cardiac Purkinje fibres reported as maximum percent change Vmax concentration range of 1-100 uM; format: functional; settings: Canis lupus familiaris; Purkinje fiber
In short: (§5)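 Canine cardiac Purkinje fibers, intracellular recording, paced at a basic cycle length of 1 s. APD95 and Vmax are recorded together across cumulative concentrations. Compound is a 10 mM aqueous stock diluted into Tyrode's solution. Each fiber is used once as its own control. Readouts are percent change from control at 10 μM, and the maximum change with the concentration where it occurred.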

Canis familiaris [22] = species on record: Canis familiaris; assay: In vitro electrophysiological activity in canine cardiac Purkinje fibres given as maximum % change for action potential duration at 0.01-100 uM concentration; format: functional, Canis lupus familiaris, Purkinje fiber; in short: as §5
Canis familiaris [23] = species on record: Canis familiaris; assay: In vitro electrophysiological activity in canine cardiac Purkinje fibres given as maximum % change for action potential duration at 0.1-100 uM concentration; format: functional, Canis lupus familiaris, Purkinje fiber
In short: (§6)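 Canine cardiac Purkinje fibres, intracellular recording at 1 s basic cycle length, over cumulative concentration ranges. Compound 10 mM stock in deionized water diluted into Tyrode's. Each fibre used once as its own control. Value is the maximum % change from control in APD at 95% repolarization, with the concentration where it occurred; both values given if a biphasic response (>20% reversal) occurred.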

Canis familiaris [24] = species on record: Canis familiaris; assay: In vitro electrophysiological activity in canine cardiac Purkinje fibres given as maximum % change for action potential duration at 0.1-10 uM concentration; format: functional, Canis lupus familiaris, Purkinje fiber; in short: as §6
Canis familiaris [25] = species on record: Canis familiaris; assay: In vitro electrophysiological evaluation in canine cardiac Purkinje fibres reported as maximum percent change Vmax concentration range of 0.01-100 uM; […]; format: functional; settings: Canis lupus familiaris; Purkinje fiber; in short: as §5

Q: Which results are given for `CCCCCCC[N+](CC)(CC)CCCCc1ccc(Cl)cc1.O=P([O-])(O)O` [CLOFILIUM PHOSPHATE]?
A: CT (Canis familiaris [1]): -7%; CT (Canis familiaris [2]): -5%; CT (Canis familiaris [3]): 0%; CT (Canis familiaris [4]): -11%; CT (Canis familiaris [5]): -7%; HR (Canis familiaris [6]): -7%; HR (Canis familiaris [7]): -9%; HR (Canis familiaris [8]): -2%; LV FRP (Canis familiaris [9]): -1%; LV FRP (Canis familiaris [10]): 2%; LV FRP (Canis familiaris [11]): 4%; LV FRP (Canis familiaris [12]): 10%; Mean blood pressure (Canis familiaris [13]): -2%; Mean blood pressure (Canis familiaris [14]): -3%; Mean blood pressure (Canis familiaris [15]): -11%; Mean blood pressure (Canis familiaris [16]): -7%; FRP (Canis familiaris [17]): 38%; Vmax (Canis familiaris [18]): < 10%; CT (Canis familiaris [19]): <10%; FRP (Canis familiaris [20]): 38%; Vmax (Canis familiaris [21]): -69% and -65%; APD95 (Canis familiaris [22]): 27% and 55%; APD95 (Canis familiaris [23]): 52% and 46%; APD95 (Canis familiaris [24]): 52%; Vmax (Canis familiaris [25]): < 10%

From ChEMBL document CHEMBL1123566, “Synthesis and cardiac electrophysiological activity of 2- and 3-[(substituted phenyl)alkyl]quinuclidines. Structure-activity relationships” (1987)
